OXTR agonist – human OXTR agonists, primary screen, fluorescence, CHO-OTR cells, Fluo-8 calcium. Oxytocin receptor (Homo sapiens), P30559. Fluo-8 calcium fluorescence; normalized: DMSO 0%, oxytocin 100%. activation, % at 3 µM. actives 0.32% (n = 320,000). AID 2435, 2010;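 active = activation above the mean of all tested compounds plus 3 SD, cutoff set per screening run, cut at about 20% in these data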;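 note: peak over basal fluorescence ratio from a 100 s FLIPR kinetic read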
TAAR1 agonist – human TAAR1 agonists, primary screen, Fluo-8 calcium fluorescence, CHO RD-HGA16 cells | Trace amine-associated receptor 1 (Homo sapiens), Q96RJ0 | vehicle wells 0%, saturating PEA agonist 100% | activation, % at 3 µM | actives 0.99% (n = 360,000) | AID 624467, 2012;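 active = activation above the mean activation of all test compounds in the run plus 3 SD, cut at about 38% in these data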
Target sequence (Q96RJ0 whole entry, looked up): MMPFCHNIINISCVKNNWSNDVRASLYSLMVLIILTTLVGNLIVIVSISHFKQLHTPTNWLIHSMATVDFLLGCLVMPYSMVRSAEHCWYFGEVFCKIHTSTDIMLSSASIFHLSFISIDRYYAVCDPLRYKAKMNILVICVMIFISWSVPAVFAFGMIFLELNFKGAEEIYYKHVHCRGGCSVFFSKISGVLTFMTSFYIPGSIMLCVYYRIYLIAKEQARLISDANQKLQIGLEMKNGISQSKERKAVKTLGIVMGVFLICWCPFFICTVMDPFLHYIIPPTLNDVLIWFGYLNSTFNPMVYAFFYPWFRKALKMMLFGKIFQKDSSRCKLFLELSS
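Assay system: CHO-derived RD-HGA16 cells with stable Gα16 and human TAAR1; timing: 17-24 h seeding, 75 min 37 °C dye, 30 min RT; read-out: % activation from peak over basal fluorescence ratio, DMSO-to-PEA scaled; measured by: kinetic Fluo-8 calcium fluorescence; benchmarks: low control DMSO, high control PEA (EC100); doses: 3 µM single concentration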
OXTR potentiate – human OXTR potentiators, primary screen, fluorescence, CHO-OTR cells, Fluo-8 calcium | Oxytocin receptor (Homo sapiens), P30559 | Fluo-8 calcium fluorescence, potentiator mode; 0% = oxytocin EC15, 100% = EC100 | activation, % at 3 µM | actives 0.061% (n = 320,000);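 active = activation above that plate's cutoff, the mean activation of tested compounds plus 3 SD, cut at about 6.6% in these data, passing the limit was not always enough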
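assay system = CHO-OTR cells, human receptor | schedule = compound 6 min at room temperature before oxytocin, 100 s read | detection = Fluo-8 intracellular calcium fluorescence, ex 470-495, em 515-575 nm | evaluation = normalized max/min fluorescence ratio, % activation | control set = EC15 oxytocin alone as 0%, 75 nM oxytocin (EC100) as 100%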
TAAR1 antagonist – human TAAR1 antagonists, primary screen, Fluo-8 calcium fluorescence, CHO RD-HGA16 cells; antagonist; AID 624466, 2012; inhibition, % at 3 µM; actives 1.5% (n = 360,000); Trace amine-associated receptor 1 (Homo sapiens), Q96RJ0;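 active = inhibition above a per-plate cutoff, the mean inhibition of test compounds on that plate plus 3 SD, cut at about 49% in these data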
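Assay system: RD-HGA16 CHO cells with stable hTAAR1 and Gα16 / Reagent: EC80 β-phenethylamine stimulus / Doses: 3 µM, single point / Timing: dye loading 75 min at 37 °C, then 30 min room temperature / Measured by: Fluo-8 intracellular calcium dye fluorescence, real-time kinetic reads / Controls: vehicle wells and EC80 agonist wells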
V1aR counter – agonists of human V1a receptor, primary screen, counter-screen for OXTR agonist project, fluorescence, CHO-V1R cells. Vasopressin V1a receptor (Homo sapiens), P37288. Fluo-8 calcium fluorescence, agonist mode; 0% DMSO, 100% 3 nM vasopressin. activation, % at 3 µM. actives 0.25% (n = 320,000). AID 2797, 2010;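 active = activation above the mean activation of all tested compounds plus 3 SD, per screening run, cut at about 20% in these data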;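 note: signal is peak over basal fluorescence ratio across a 100 second FLIPR read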
Target sequence (P37288 whole entry, looked up): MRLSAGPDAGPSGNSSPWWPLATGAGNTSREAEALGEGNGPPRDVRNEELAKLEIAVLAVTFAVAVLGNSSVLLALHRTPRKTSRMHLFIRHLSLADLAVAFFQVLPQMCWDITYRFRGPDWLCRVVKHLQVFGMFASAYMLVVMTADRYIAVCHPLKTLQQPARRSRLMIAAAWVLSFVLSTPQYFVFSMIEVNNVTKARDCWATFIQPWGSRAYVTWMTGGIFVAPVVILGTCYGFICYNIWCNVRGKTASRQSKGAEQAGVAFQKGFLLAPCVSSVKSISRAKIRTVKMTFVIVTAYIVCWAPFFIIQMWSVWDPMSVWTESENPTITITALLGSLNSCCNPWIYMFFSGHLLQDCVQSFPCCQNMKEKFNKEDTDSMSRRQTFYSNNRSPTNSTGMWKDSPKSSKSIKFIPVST
Each line names hits and unclear results; the compound was inactive in the other large screens. This is a sample that favours compounds with a hit; in the whole collection about 2.3% have one here.

O=C(Nc1ccc(Cl)cc1)Nc1cccnc1	TAAR1 agonist 48
COCC(=O)N1CCN(C(=O)C(=O)c2cccc(C(F)(F)F)c2)CC1	none (no result: OXTR agonist, OXTR potentiate, V1aR counter)
CC1CCCN(c2ccc(C(=O)NCc3ccc4c(c3)OCO4)cc2[N+](=O)[O-])C1 (stereo not drawn)	none
Cc1ccc(NC(=O)C2CCN(S(=O)(=O)c3ccc4c(c3)NC(=O)C(C)S4)CC2)cc1C (stereo not drawn)	TAAR1 antagonist 50
O=c1ccc2c(-c3ccccc3)c3ccc(O)cc3oc-2c1	OXTR agonist 850, TAAR1 agonist 673, TAAR1 antagonist 105, V1aR counter active
CN1C2CCC1CC(NC(=O)CSCc1ccc(Cl)cc1Cl)C2 (stereo not drawn)	none
COc1ccccc1N1CCN(Cc2nc(-c3ccc(F)cc3)oc2C)CC1	none
FC(F)(F)c1nc(-c2cccs2)ncc1-c1nnnn1-c1ccc(Cl)cc1	TAAR1 antagonist 59
CCOCCc1nnc(NC(=O)Cc2ccc(Br)cc2)s1	TAAR1 agonist 45.9
O=C1OC[C@@H]2CCCN2C(=O)[C@@H](CC(=O)N(CCO)Cc2ccccc2)C/C=C\C[C@@H]1Cc1ccc(F)cc1	TAAR1 antagonist 54
Cc1occc1C(=O)Nc1cnn(CCCC(=O)O)c1	none
O=C(CSc1nnnn1-c1cccc2c1CCCC2)N1CCCCC1	TAAR1 agonist 45.1
Nc1ccccc1SC1CC(=O)N(c2ccc(Cl)c(Cl)c2)C1=O (stereo not drawn)	TAAR1 antagonist 59.0
CC(=O)c1c(C)[nH]c(C(=O)OCc2ccccc2)c1C	none
Cc1cc(C)c(NC(=O)CNC(=O)c2ccc3c(=O)n4c(nc3c2)CCC4)c(C)c1	none
COc1ccc(-c2cn3cc(C(F)(F)F)cc(Cl)c3n2)cc1	OXTR potentiate 10.8
O=[N+]([O-])c1ccc(O)c(/C=N/n2c(CO)nc3ccccc32)c1	none
COc1cccc(C(=O)N2CCC2(C)C(=O)NC(C)C)c1 (stereo not drawn)	none (no result: OXTR agonist, OXTR potentiate, V1aR counter)
CCCNS(=O)(=O)c1ccc(CCC(=O)Nc2cc(Cl)ccc2Oc2ccccc2)cc1	TAAR1 antagonist 68.6 (no result: OXTR agonist, OXTR potentiate, V1aR counter)
c1ccc(C[C@H]2CN=C(Nc3ccccc3)N2CC2CCCCC2)cc1	TAAR1 agonist 41
Cc1ccc(-c2nn(-c3ccccc3)cc2CN(Cc2ccccc2)C(=O)c2ccco2)o1	TAAR1 antagonist 55.5
COC(=O)c1c(-c2ccc(C)cc2)csc1NC(=O)Cc1ccc(OC)c(OC)c1	TAAR1 antagonist 54.8 (no result: OXTR agonist, OXTR potentiate, V1aR counter)
CCOC(=O)N1CCN(S(=O)(=O)N2CCCC(C(=O)NCc3ccc(OC)cc3)C2)CC1 (stereo not drawn)	none
Cc1cc(C)c(OCC(=O)Nc2nc3ccccc3[nH]2)c(C)c1	TAAR1 agonist 42, TAAR1 antagonist 49
O=C(Nc1ccccc1)N(CCc1nc2ccccc2[nH]1)C1CCCC1	none
O=C(NS(=O)(=O)c1ccccc1[N+](=O)[O-])[C@H]1O[C@@H](n2ccc(=O)[nH]c2=O)[C@H](O)[C@@H]1O	none (no result: OXTR agonist, OXTR potentiate, V1aR counter)
Cc1ccc(Nc2cc(=O)n(C)c(=O)[nH]2)cc1C	none (no result: OXTR agonist, OXTR potentiate, V1aR counter)
NS(=O)(=O)c1ccc(CCNC(=O)C2CCCN(S(=O)(=O)c3cccnc3)C2)cc1 (stereo not drawn)	none
O=C1N[C@@H](Cc2c[nH]c3ccccc23)COC(=O)[C@@H](Cc2ccc(F)cc2)C/C=C\C[C@H]1CC(=O)N(CCO)Cc1ccccc1	TAAR1 antagonist 55
COC(=O)C1(C(F)(F)F)C2C=CC(C2)N1S(=O)(=O)c1ccc(C)cc1 (stereo not drawn)	none
Cc1ccc(CNc2nc(NCC3CC3)nc3ccsc23)c(C)c1	none (no result: OXTR agonist, OXTR potentiate, V1aR counter)
CC(C)CCNc1nc(N)c([N+](=O)[O-])c(NCC2CCCO2)n1 (stereo not drawn)	TAAR1 agonist 39
O=C(Nc1ccc(Cl)cc1)c1nc[nH]c1C(=O)N1CCN(c2ccccc2)CC1	none
Brc1ccccc1OCCN1CCCC1	none
CCCSc1nc(N)c(C#N)c(-c2ccc(C)cc2)c1C#N	TAAR1 antagonist 54
O=C(Nc1ccc(Br)cc1)Nc1cnccn1	none (no result: OXTR agonist, OXTR potentiate, V1aR counter)
Cc1cc(C(=O)N/N=C/c2cc(Br)ccc2OC(=O)c2ccccc2Cl)n[nH]1	none
O=C(O)C(Cc1ccc(Cl)cc1)Sc1nc2ccccc2[nH]1 (stereo not drawn)	none (no result: OXTR agonist, OXTR potentiate, V1aR counter)
Cc1ccc(C(C(=O)NCc2ccc(F)cc2)N(CCCO)C(=O)C2COc3ccccc3O2)o1 (stereo not drawn)	TAAR1 antagonist 51.8
Cc1cc(C)c(NC(=O)CN(C)CC(=O)Nc2cccc(S(=O)(=O)N(C)c3ccccc3)c2)c(C)c1	TAAR1 agonist 43.7, TAAR1 antagonist 88.7
Cc1cnc(NC(=O)Nc2ccc(Cl)cc2)s1	TAAR1 agonist 40
O=C(CN1C(=O)C2C3C=CC(C4CC34)C2C1=O)Oc1ccccc1 (stereo not drawn)	none
Cc1ccc(-c2ccc(CN3C(CC(C)C)C(=O)N(Cc4cn(CCC5OCCO5)nn4)CCS3(=O)=O)cc2)cc1 (stereo not drawn)	TAAR1 antagonist 55 (no result: OXTR agonist, OXTR potentiate, V1aR counter)
Nc1cc2c(cc1C(=O)c1cccc(Br)c1)OCCO2	none
COc1cc(OC)c(N(C)S(=O)(=O)c2cccc(C(=O)Nc3nc(C)cs3)c2)cc1Cl	TAAR1 antagonist 50.6
CNc1nc(NCC2CCCCC2)c2sccc2n1	TAAR1 agonist 49 (no result: OXTR agonist, OXTR potentiate, V1aR counter)
O=C(c1cccc(Cl)c1)C1CCCN(C(=O)c2ccoc2)C1 (stereo not drawn)	none
O=C(Nc1ccc(N2CCOCC2)cc1)Nc1ccc2nc(-c3ccco3)c(-c3ccco3)nc2c1	TAAR1 antagonist 48.9
COc1ccc(-c2cc3nc(-c4ccccc4)cc(N4CCC(O)CC4)n3n2)cc1	TAAR1 antagonist 49
CCN(CC)c1ccc(/C=C(/C#N)C(=O)NC(C)C)o1	none
CN(C)c1ccc2nc3c(=O)[nH]c(=O)nc-3n(CC(O)C(O)C(O)CO)c2c1 (stereo not drawn)	OXTR agonist 22.6, V1aR counter 34.8
Cc1ccc2nc(-c3ccc(C#N)cc3)c(Cc3ccccc3)n2c1	none (no result: OXTR agonist, OXTR potentiate, V1aR counter)
O=C(COC(=O)Cc1ccc(Cl)cc1)Nc1ccccc1-c1ccccc1	none
O=C(NCc1ccccc1)C1c2ccccc2OCC(=O)N1CCc1c[nH]c2ccccc12 (stereo not drawn)	none (no result: OXTR agonist, OXTR potentiate, V1aR counter)
S=C(NCCc1ccccc1)N1CCOCC1	none
O=C(Nc1ccc(F)c(Cl)c1)Nc1ccc(Cl)cn1	none
Cc1nc2ccccn2c1-c1csc(Nc2cccc(O)c2)n1	TAAR1 antagonist 55.2 (no result: OXTR agonist, OXTR potentiate, V1aR counter)
Cc1sc(-c2ccncc2)nc1OC(=O)c1ccc(F)cc1F	none

Compound activity: PubChem BioAssay, The Scripps Research Institute Molecular Screening Center
